Measured values: ChEMBL document CHEMBL1153564 (Antimicrob Agents Chemother, 2008)
Starred links: 1 amine or outer side, 2 acyl side, 3 side chain; linkers in the order of their positions; H or OH if unused. Positions of bridges follow the written chain, without caps; N, C: chain ends. Non-standard residues stand in square brackets, D forms with d. Residues, ends and D or L forms follow the SMILES beside them. *: point of attachment. pTerphenylCO(4''-OnC5H11) = CCCCCOc1ccc(-c2ccc(-c3ccc(C(=O)*)cc3)cc2)cc1; Orn(4R-OH,5R-OH) = O=C([C@H](C[C@@H](O)[C@@H](O)N[*:3])N[*:1])[*:2]; hTyr(3S-OH,4S-OH) = N[C@H](C(=O)O)[C@H](O)[C@@H](O)c1ccc(O)cc1; Pro(3S-OH,4S-Me) = C[C@H]1CN[C@H](C(=O)O)[C@H]1O; Hyp = O=C(O)[C@@H]1C[C@@H](O)CN1

Assays:
[1] = AUC (0 to infinity) in serum of neutropenic ICR/Swiss mouse candidiasis model at 80 mg/kg, ip by reverse-phase high-pressure liquid chromatography; format: ADME, organism-based; set-up: time infinity, dose 80 mg/kg, route intraperitoneal
Outline: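 Single ip dose in 0.2 ml to infected neutropenic mice. Serum from groups of three isoflurane-anaesthetised mice at 1, 4, 8, 12, 24 and 48 h, stored −80°C. Drug measured by reverse-phase HPLC with fluorescence detection against loratadine internal standard (calibration 10–50,000 ng/ml). Noncompartmental analysis; AUC by trapezoidal rule.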

Nakaseomyces glabratus = test: Antifungal activity against Candida glabrata 32930 infected in neutropenic ICR/Swiss mouse candidiasis model assessed as dose required to maintain […] of 1.83 +/- 0.54 log10CFU per kidney administered intraperitoneally every 24 hrs up to 4 days measured per 24 hrs; format: functional
Candida tropicalis [2] = test: Antifungal activity against Candida tropicalis 98-234 infected in neutropenic ICR/Swiss mouse candidiasis model assessed as fungal count per kidney administered 2 hrs postinfection measured up to 48 hrs; format: functional
Outline: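 Untreated neutropenic ICR/Swiss female mice infected iv via lateral tail vein (0.1 ml, 6.1 ± 0.51 log10 CFU/ml); kidneys homogenised, serially diluted 1:10 and plated on SDA, counted after 24 h at 35°C; growth in kidneys over 48 h, mean CFU per kidney of three mice, detection limit 100 CFU/ml.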

Candida tropicalis [3] = test: Antifungal activity against Candida tropicalis 98-234 infected in neutropenic ICR/Swiss mouse candidiasis model assessed as dose required to maintain […] of 3.81 +/- 0.33 log10CFU per kidney administered intraperitoneally every 24 hrs up to 4 days measured per 24 hrs; format: functional

## CCCCCOc1ccc(-c2ccc(-c3ccc(C(=O)N[C@H]4C[C@@H](O)[C@@H](O)NC(=O)[C@@H]5[C@@H](O)[C@@H](C)CN5C(=O)[C@H]([C@@H](C)O)NC(=O)[C@H]([C@H](O)[C@@H](O)c5ccc(O)cc5)NC(=O)[C@@H]5C[C@@H](O)CN5C(=O)[C@H]([C@@H](C)O)NC4=O)cc3)cc2)cc1 [ANIDULAFUNGIN] ({pTerphenylCO(4''-OnC5H11)}-[Orn(4R-OH,5R-OH)]T[Hyp][hTyr(3S-OH,4S-OH)]T[Pro(3S-OH,4S-Me)]; lactam 1-C)
[1]
  AUC(0-inf): 1980 µg·h/mL
Nakaseomyces glabratus
  Activity: 1.58 mg/kg
Candida tropicalis [2]
  log10cfu: 3.84
Candida tropicalis [3]
  Activity: 3.81 mg/kg
